Measured values as given in paper PMC7616937 (Chemical communications (Cambridge, England), 2019).
Peptide text beside a SMILES is read from it.

How the values were obtained:
[1] = test system: neuronal dysfunction; settings: observation from the literature, no reference printed at b17; compare b4, ref 7a; cited from earlier work
[2] = Kinetics of fibrillation by Thioflavin T; assay type: physicochemical; settings: Fig. 3g
Summary of the method: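 Peptide fibrillation was tracked by Thioflavin T fluorescence, either with peptide alone or with lipid vesicles mimicking mammalian plasma membranes. The vesicles were made of 1,2-dioleoyl-sn-glycero-3-phosphocholine (DOPC), cholesterol and sphingomyelin.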

[3] = Kinetics of fiber formation by TEM imaging; assay type: physicochemical; settings: Fig. 2a, b

Molecule | toxicity [1] | ThT fluorescence during kinetic measurement ([2]; peptide only, without lipid vesicles, followed for 96 hours) | effect of addition of lipid vesicles on ThT fluorescence / fibrillation ([2]; with DOPC/Chol/Sph lipid vesicles) | time to mature fibers / completion of self-assembly [3]
Aβ(1-42): full length Aβ peptide | high toxicity | – | – | –
CC(=O)N[C@@H](CCCCN)C(=O)N[C@@H](CC(C)C)C(=O)N[C@H](C(=O)N[C@@H](Cc1ccccc1)C(=O)N[C@@H](Cc1ccccc1)C(=O)N[C@@H](C)C(=O)N[C@@H](CCC(=O)O)C(N)=O)C(C)C [Aβ(16-22), Ac-KLVFFAE-NH2] (Ac-KLVFFAE-NH2) | – | dramatic increase in fluorescence | inhibition of the fibrillation process | four to seven days
